Test results published in ChEMBL document CHEMBL1132644, “Substituted isoquinolines and quinazolines as potential antiinflammatory agents. Synthesis and biological evaluation of inhibitors of tumor necrosis factor alpha” (J Med Chem, 1999).

Legend:
Jurkat = experiment: Cell toxicity against jurkat cells determined using MTT assay; format: functional, cell-based; settings: Homo sapiens
Procedure, shortened: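 Jurkat cells, MTT (3-[4,5-dimethylthiazol-2-yl]-2,5-diphenyltetrazolium bromide) read-out. The value is the µM concentration that inhibited growth by 50% of control.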

Tumor necrosis factor = Tumor necrosis factor (Homo sapiens, UniProt P01375); experiment: The compound was tested in vitro for inhibitory activity against Tumor necrosis factor alpha from human PMBC cell line by ELISA test.; format: functional, cell-based
Procedure, shortened: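 PBMC isolated from heparinized normal human blood by Ficoll-Histopaque, cultured in RPMI 1640 with 20% autologous plasma and L-glutamine. Compounds were added at 2× in an equal volume, 60 min preincubation, then LPS stimulation. Supernatant was taken 18 h later. TNFα sandwich ELISA (2 µg/mL mouse anti-human capture, BSA block, 2 h at 37 °C), standard curve. IC50 is the µM concentration giving 50% inhibition versus control; a subset was run in ≥3 separate experiments.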

Sequence of Tumor necrosis factor (P01375 whole entry): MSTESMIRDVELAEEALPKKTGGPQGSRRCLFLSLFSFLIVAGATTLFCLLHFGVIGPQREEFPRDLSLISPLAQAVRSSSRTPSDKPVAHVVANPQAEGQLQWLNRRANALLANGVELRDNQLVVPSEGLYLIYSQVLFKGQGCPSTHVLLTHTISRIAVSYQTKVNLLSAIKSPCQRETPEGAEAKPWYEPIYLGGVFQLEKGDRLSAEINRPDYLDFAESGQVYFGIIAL

`CCOC(=O)CCCn1ccc2cc(OC(=O)OCC)c(OC(=O)OCC)cc2c1=O` was tested. Which IC50 (Jurkat) did it give?
Its IC50 is 40 µM.

What about the IC50 (Tumor necrosis factor) of the same molecule?
Its IC50 is 11 µM.

Which IC50 (Tumor necrosis factor) does the source give for `CNC(=O)CCCn1ccc2cc(OC)c(OC)cc2c1=O` here?
Its IC50 is over 100 µM.

With `CCOC(=O)CCCn1cnc2ccccc2c1=O` as the molecule, how does the IC50 (Tumor necrosis factor) read?
The IC50 was over 25 µM.

Which IC50 (Jurkat) does the source give for `CCOC(=O)CCCn1cc(Br)c2cc(O)c(O)cc2c1=O` here?
Its IC50 is 11 µM.

What about the IC50 (Tumor necrosis factor) of the same molecule?
The IC50 was 1 µM.

How did the IC50 (Tumor necrosis factor) turn out when `CCOC(=O)CCCOc1nc(Nc2ccc(Br)cc2)nc2cc(OC)c(OC)cc12` was run?
Its IC50 is over 25 µM.

How did the IC50 (Tumor necrosis factor) turn out when `CCOC(=O)CCCn1cc(F)c2cc(OC)c(OC)cc2c1=O` was run?
Its IC50 is 20 µM.

For `CCOC(=O)CCCn1cc(Br)c2cc(OC)c(OC)cc2c1=O`, which IC50 (Tumor necrosis factor) is on record?
The IC50 was 51 µM.

Which IC50 (Tumor necrosis factor) does the source give for `CCOC(=O)CCCn1cc(F)c2c(F)c(OC)c(OC)cc2c1=O` here?
Its IC50 is over 100 µM.

Which IC50 (Tumor necrosis factor) does the source give for `COc1cc2ccnc(Nc3cccc(Br)c3)c2cc1OC` here?
Its IC50 is 37 µM.

For `CCOC(=O)CCCn1cc(C#N)c2cc(OC)c(OC)cc2c1=O`, which IC50 (Jurkat) is on record?
The IC50 was 10 µM.

And the IC50 (Tumor necrosis factor)?
The IC50 was 5 µM.

With `CCOC(=O)CCCn1c(Cl)nc2cc(OC)c(OC)cc2c1=O` as the molecule, how does the IC50 (Tumor necrosis factor) read?
The IC50 was 48 µM.

Which IC50 (Jurkat) does the source give for `CCOC(=O)CCCCn1cnc2cc(OC)c(OC)cc2c1=O` here?
The IC50 was 8 µM.

What about the IC50 (Tumor necrosis factor) of the same molecule?
The IC50 was 6 µM.

With `CCOC(=O)CCCN1CNc2ccc(N)cc2C1=O` as the molecule, how does the IC50 (Jurkat) read?
Its IC50 is over 100 µM.

What about the IC50 (Tumor necrosis factor) of the same molecule?
The IC50 was 10 µM.

Which IC50 (Jurkat) does the source give for `CCOC(=O)CCCn1ccc2cc(OC(C)=O)c(OC(C)=O)cc2c1=O` here?
Its IC50 is 40 µM.

Which IC50 (Tumor necrosis factor) does the source give for `COc1cc2ccnc(Nc3cccc(Cl)c3)c2cc1OC` here?
Its IC50 is 33 µM.

How did the IC50 (Tumor necrosis factor) turn out when `CCOC(=O)CCCn1cnc2cccc(Cl)c2c1=O` was run?
The IC50 was over 25 µM.

Which IC50 (Tumor necrosis factor) does the source give for `CCOC(=O)CCCn1cnc2cc([N+](=O)[O-])ccc2c1=O` here?
The IC50 was over 25 µM.

Which IC50 (Tumor necrosis factor) does the source give for `CCOC(=O)CCCn1c(Nc2ccccc2)nc2cc(OC)c(OC)cc2c1=O` here?
The IC50 was over 25 µM.

For `CCOC(=O)CCCOc1nc(Nc2ccccc2)nc2cc(OC)c(OC)cc12`, which IC50 (Tumor necrosis factor) is on record?
The IC50 was over 25 µM.

How did the IC50 (Tumor necrosis factor) turn out when `CCOC(=O)CCCOc1nc(N(C)C)nc2cc(OC)c(OC)cc12` was run?
The IC50 was over 25 µM.

With `CCOC(=O)CCCn1cnc2cc(N)ccc2c1=O` as the molecule, how does the IC50 (Jurkat) read?
The IC50 was 13 µM.

And the IC50 (Tumor necrosis factor)?
The IC50 was 9 µM.

How did the IC50 (Jurkat) turn out when `CCOC(=O)CCCn1cnc2ccc(N)cc2c1=O` was run?
The IC50 was over 50 µM.

And the IC50 (Tumor necrosis factor)?
Its IC50 is 4 µM.

With `CCOC(=O)CCCN1CNc2cc(N)ccc2C1=O` as the molecule, how does the IC50 (Jurkat) read?
The IC50 was over 50 µM.

And the IC50 (Tumor necrosis factor)?
Its IC50 is 5 µM.

How did the IC50 (Tumor necrosis factor) turn out when `COc1cc2ccn(CCCC(=O)O)c(=O)c2cc1OC` was run?
Its IC50 is over 100 µM.

`CCOC(=O)CCCn1cc(CN)c2cc(OC)c(OC)cc2c1=O` was tested. Which IC50 (Jurkat) did it give?
Its IC50 is 7 µM.

And the IC50 (Tumor necrosis factor)?
Its IC50 is 13 µM.

Which results are given for `CCOC(=O)CCCCn1ccc2cc(OC)c(OC)cc2c1=O`?
IC50 (Jurkat): 22 µM; IC50 (Tumor necrosis factor): 21 µM

What does the source list for `CCCn1c(=O)n(CCCC(=O)OCC)c(=O)c2nccnc21`?
IC50 (Jurkat): > 25 µM; IC50 (Tumor necrosis factor): 3 µM

Which IC50 (Tumor necrosis factor) does the source give for `CCOC(=O)CCCn1cnc2cc(Cl)ccc2c1=O` here?
Its IC50 is over 25 µM.

What does the source list for `CCOC(=O)CCCn1ccc2ccccc2c1=O`?
IC50 (Jurkat): > 50 µM; IC50 (Tumor necrosis factor): 5 µM

`CCOC(=O)CCCn1cnc2cc(OC)c(OC)c(N)c2c1=O` [listing 1 of 2 here] was tested. Which IC50 (Tumor necrosis factor) did it give?
The IC50 was 15 µM.

What does the source list for `CCOC(=O)CCCn1cnc2cc(OC)c(OC)c([N+](=O)[O-])c2c1=O`?
IC50 (Jurkat): > 25 µM; IC50 (Tumor necrosis factor): 11 µM

How did the IC50 (Tumor necrosis factor) turn out when `CCOC(=O)CCCn1c(Nc2ccc(Br)cc2)nc2cc(OC)c(OC)cc2c1=O` was run?
Its IC50 is over 50 µM.

With `CCOC(=O)CCCn1cnc2cc(F)c(F)cc2c1=O` as the molecule, how does the IC50 (Tumor necrosis factor) read?
The IC50 was over 25 µM.

Which IC50 (Tumor necrosis factor) does the source give for `COc1cc2ccnc(Nc3ccc(Br)cc3)c2cc1OC` here?
The IC50 was 38 µM.

For `CCOC(=O)CCCn1cnc2cc(OC)c(OC)cc2c1=O`, which IC50 (Jurkat) is on record?
Its IC50 is 3 µM.

And the IC50 (Tumor necrosis factor)?
The IC50 was 3 µM.

For `CCOC(=O)CCCn1cnc2cc(OC)c(OC)c(NC(C)=O)c2c1=O`, which IC50 (Tumor necrosis factor) is on record?
The IC50 was over 100 µM.

With `CCOC(=O)CCCn1cnc2ccc([N+](=O)[O-])cc2c1=O` as the molecule, how does the IC50 (Tumor necrosis factor) read?
Its IC50 is over 25 µM.

For `CCOC(=O)CCCn1c(N=[N+]=[N-])nc2cc(OC)c(OC)cc2c1=O`, which IC50 (Jurkat) is on record?
Its IC50 is over 25 µM.

And the IC50 (Tumor necrosis factor)?
The IC50 was 14 µM.

`CCOC(=O)CCn1ccc2cc(OC)c(OC)cc2c1=O` was tested. Which IC50 (Tumor necrosis factor) did it give?
The IC50 was 50 µM.

Which results are given for `CCOC(=O)CCCn1cc(C(C)=O)c2cc(OC)c(OC)cc2c1=O`?
IC50 (Jurkat): 47 µM; IC50 (Tumor necrosis factor): 15 µM

For `CCOC(=O)CCCn1c(N)nc2cc(OC)c(OC)cc2c1=O`, which IC50 (Tumor necrosis factor) is on record?
Its IC50 is over 25 µM.

How did the IC50 (Tumor necrosis factor) turn out when `COc1cc2ccnc(NCCO)c2cc1OC` was run?
Its IC50 is 55 µM.

How did the IC50 (Tumor necrosis factor) turn out when `CNC(=O)CCCn1cc(Br)c2cc(OC)c(OC)cc2c1=O` was run?
Its IC50 is over 100 µM.

How did the IC50 (Tumor necrosis factor) turn out when `CCOC(=O)CCCn1cnc2ccc(Br)cc2c1=O` was run?
Its IC50 is over 25 µM.

How did the IC50 (Tumor necrosis factor) turn out when `CCOC(=O)CCCn1cnc2cc(O)c(O)cc2c1=O` was run?
Its IC50 is 48 µM.

With `COc1cc2ccnc(Nc3ccccc3)c2cc1OC` as the molecule, how does the IC50 (Tumor necrosis factor) read?
The IC50 was over 100 µM.

For `CCOC(=O)CCCn1cnc2cc(OC)c(OC)c(N=[N+]=[N-])c2c1=O`, which IC50 (Tumor necrosis factor) is on record?
Its IC50 is over 25 µM.

For `CCOC(=O)CCCn1ccc2cc(OC)c(OC)cc2c1=O`, which IC50 (Jurkat) is on record?
Its IC50 is over 50 µM.

What about the IC50 (Tumor necrosis factor) of the same molecule?
Its IC50 is 5 µM.

`CCOC(=O)CCCn1cnc2ccc(Cl)cc2c1=O` was tested. Which IC50 (Tumor necrosis factor) did it give?
The IC50 was over 25 µM.

How did the IC50 (Tumor necrosis factor) turn out when `COc1cc2ccnc(Nc3ccc(Cl)cc3)c2cc1OC` was run?
The IC50 was 35 µM.

Which results are given for `CCOC(=O)CCCn1ccc2cc(O)c(O)cc2c1=O`?
IC50 (Jurkat): 47 µM; IC50 (Tumor necrosis factor): 2 µM

How did the IC50 (Tumor necrosis factor) turn out when `CCOC(=O)CCCn1cnc2cc(F)ccc2c1=O` was run?
The IC50 was over 25 µM.

How did the IC50 (Tumor necrosis factor) turn out when `CCOC(=O)CCCn1c(Nc2ccc(N=[N+]=[N-])cc2)nc2cc(OC)c(OC)cc2c1=O` was run?
The IC50 was over 50 µM.

How did the IC50 (Tumor necrosis factor) turn out when `CCOC(=O)CCCn1cc([N+](=O)[O-])c2cc(OC)c(OC)cc2c1=O` was run?
The IC50 was 35 µM.

With `CCOC(=O)CCCOc1nc(Cl)nc2cc(OC)c(OC)cc12` as the molecule, how does the IC50 (Tumor necrosis factor) read?
Its IC50 is 68 µM.

`CCOC(=O)CCCn1cnc2cc(OC)c(OC)c(Cl)c2c1=O` was tested. Which IC50 (Jurkat) did it give?
Its IC50 is 89 µM.

And the IC50 (Tumor necrosis factor)?
Its IC50 is 22 µM.

Which IC50 (Jurkat) does the source give for `CCOC(=O)CCn1cnc2cc(OC)c(OC)cc2c1=O` here?
The IC50 was over 25 µM.

What about the IC50 (Tumor necrosis factor) of the same molecule?
Its IC50 is 9 µM.

With `CCOC(=O)CCCn1cnc2ccc(F)cc2c1=O` as the molecule, how does the IC50 (Tumor necrosis factor) read?
The IC50 was over 25 µM.

`CCOC(=O)CCCn1cc(N)c2cc(OC)c(OC)cc2c1=O` was tested. Which IC50 (Tumor necrosis factor) did it give?
Its IC50 is 37 µM.

What does the source list for `COc1cc2ccn(CCCC(=O)OCCN3CCOCC3)c(=O)c2cc1OC`?
IC50 (Jurkat): > 100 µM; IC50 (Tumor necrosis factor): 10 µM

With `CCOC(=O)CCCn1cnc2cc(OC)c(OC)c(N)c2c1=O` [listing 2 of 2 here] as the molecule, how does the IC50 (Jurkat) read?
Its IC50 is over 100 µM.

And the IC50 (Tumor necrosis factor)?
The IC50 was 20 µM.
